Measurements reported in paper PMC5621377 (Clinical cancer research : an official journal of the …, 2016).

Test system: patients with Rb+ advanced solid tumors or lymphomas
Assay: Safety assessments, adverse events
Assay type: in vivo, human
Outline: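 Oral test compound given daily 3-weeks-on/1-week-off in 28-day cycles, with doses escalated by a Bayesian logistic regression model with overdose control. Safety assessments, including ECGs, were done at baseline and at regular intervals. AEs were graded by CTCAE v4.0 and classed as suspected related to treatment. All patients dosed at least once were included; summaries were descriptive per dose level.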

[1] = 50 mg 3-weeks-on/1-week-off, n = 4
[2] = 70 mg 3-weeks-on/1-week-off, n = 2
[3] = 140 mg 3-weeks-on/1-week-off, n = 4
[4] = 260 mg 3-weeks-on/1-week-off, n = 4
[5] = 280 mg 3-weeks-on/1-week-off, n = 4
[6] = 350 mg 3-weeks-on/1-week-off, n = 5
[7] = 400 mg 3-weeks-on/1-week-off, n = 5

CN(C)C(=O)c1cc2cnc(Nc3ccc(N4CCNCC4)cn3)nc2n1C1CCCC1 [ribociclib]
Anemia, Grade 3/4, AE suspected related to study treatment [1]: 0 n (%) | Anemia, Grade All, AE suspected related to study treatment [1]: 0 n (%) | Appetite decreased, Grade 3/4, AE suspected related to study treatment [1]: 0 n (%) | Appetite decreased, Grade All, AE suspected related to study treatment [1]: 0 n (%) | Blood creatinine increased, Grade 3/4, AE suspected related to study treatment [1]: 0 n (%) | Blood creatinine increased, Grade All, AE suspected related to study treatment [1]: 0 n (%) | Diarrhea, Grade 3/4, AE suspected related to study treatment [1]: 0 n (%) | Diarrhea, Grade All, AE suspected related to study treatment [1]: 0 n (%) | Fatigue, Grade 3/4, AE suspected related to study treatment [1]: 0 n (%) | Fatigue, Grade All, AE suspected related to study treatment [1]: 2 (50) n (%) | Leukopenia, Grade 3/4, AE suspected related to study treatment [1]: 0 n (%) | Leukopenia, Grade All, AE suspected related to study treatment [1]: 0 n (%) | Lymphopenia, Grade 3/4, AE suspected related to study treatment [1]: 0 n (%) | Lymphopenia, Grade All, AE suspected related to study treatment [1]: 0 n (%) | Nausea, Grade 3/4, AE suspected related to study treatment [1]: 0 n (%) | Nausea, Grade All, AE suspected related to study treatment [1]: 0 n (%) | Neutropenia, Grade 3/4, AE suspected related to study treatment [1]: 0 n (%) | Neutropenia, Grade All, AE suspected related to study treatment [1]: 0 n (%) | Thrombocytopenia, Grade 3/4, AE suspected related to study treatment [1]: 0 n (%) | Thrombocytopenia, Grade All, AE suspected related to study treatment [1]: 0 n (%) | Vomiting, Grade 3/4, AE suspected related to study treatment [1]: 0 n (%) | Vomiting, Grade All, AE suspected related to study treatment [1]: 0 n (%) | Anemia, Grade 3/4, AE suspected related to study treatment [2]: 0 n (%) | Anemia, Grade All, AE suspected related to study treatment [2]: 0 n (%) | Appetite decreased, Grade 3/4, AE suspected related to study treatment [2]: 0 n (%) | Appetite decreased, Grade All, AE suspected related to study treatment [2]: 0 n (%) | Blood creatinine increased, Grade 3/4, AE suspected related to study treatment [2]: 0 n (%) | Blood creatinine increased, Grade All, AE suspected related to study treatment [2]: 0 n (%) | Diarrhea, Grade 3/4, AE suspected related to study treatment [2]: 0 n (%) | Diarrhea, Grade All, AE suspected related to study treatment [2]: 0 n (%) | Fatigue, Grade 3/4, AE suspected related to study treatment [2]: 0 n (%) | Fatigue, Grade All, AE suspected related to study treatment [2]: 2 (100) n (%) | Leukopenia, Grade 3/4, AE suspected related to study treatment [2]: 0 n (%) | Leukopenia, Grade All, AE suspected related to study treatment [2]: 0 n (%) | Lymphopenia, Grade 3/4, AE suspected related to study treatment [2]: 0 n (%) | Lymphopenia, Grade All, AE suspected related to study treatment [2]: 0 n (%) | Nausea, Grade 3/4, AE suspected related to study treatment [2]: 0 n (%) | Nausea, Grade All, AE suspected related to study treatment [2]: 1 (50) n (%) | Neutropenia, Grade 3/4, AE suspected related to study treatment [2]: 0 n (%) | Neutropenia, Grade All, AE suspected related to study treatment [2]: 0 n (%) | Thrombocytopenia, Grade 3/4, AE suspected related to study treatment [2]: 0 n (%) | Thrombocytopenia, Grade All, AE suspected related to study treatment [2]: 0 n (%) | Vomiting, Grade 3/4, AE suspected related to study treatment [2]: 0 n (%) | Vomiting, Grade All, AE suspected related to study treatment [2]: 1 (50) n (%) | Anemia, Grade 3/4, AE suspected related to study treatment [3]: 0 n (%) | Anemia, Grade All, AE suspected related to study treatment [3]: 0 n (%) | Appetite decreased, Grade 3/4, AE suspected related to study treatment [3]: 0 n (%) | Appetite decreased, Grade All, AE suspected related to study treatment [3]: 1 (25) n (%) | Blood creatinine increased, Grade 3/4, AE suspected related to study treatment [3]: 0 n (%) | Blood creatinine increased, Grade All, AE suspected related to study treatment [3]: 0 n (%) | Diarrhea, Grade 3/4, AE suspected related to study treatment [3]: 0 n (%) | Diarrhea, Grade All, AE suspected related to study treatment [3]: 0 n (%) | Fatigue, Grade 3/4, AE suspected related to study treatment [3]: 0 n (%) | Fatigue, Grade All, AE suspected related to study treatment [3]: 3 (75) n (%) | Leukopenia, Grade 3/4, AE suspected related to study treatment [3]: 0 n (%) | Leukopenia, Grade All, AE suspected related to study treatment [3]: 0 n (%) | Lymphopenia, Grade 3/4, AE suspected related to study treatment [3]: 0 n (%) | Lymphopenia, Grade All, AE suspected related to study treatment [3]: 0 n (%) | Nausea, Grade 3/4, AE suspected related to study treatment [3]: 0 n (%) | Nausea, Grade All, AE suspected related to study treatment [3]: 0 n (%) | Neutropenia, Grade 3/4, AE suspected related to study treatment [3]: 0 n (%) | Neutropenia, Grade All, AE suspected related to study treatment [3]: 0 n (%) | Thrombocytopenia, Grade 3/4, AE suspected related to study treatment [3]: 0 n (%) | Thrombocytopenia, Grade All, AE suspected related to study treatment [3]: 0 n (%) | Vomiting, Grade 3/4, AE suspected related to study treatment [3]: 0 n (%) | Vomiting, Grade All, AE suspected related to study treatment [3]: 0 n (%) | Anemia, Grade 3/4, AE suspected related to study treatment [4]: 0 n (%) | Anemia, Grade All, AE suspected related to study treatment [4]: 0 n (%) | Appetite decreased, Grade 3/4, AE suspected related to study treatment [4]: 0 n (%) | Appetite decreased, Grade All, AE suspected related to study treatment [4]: 0 n (%) | Blood creatinine increased, Grade 3/4, AE suspected related to study treatment [4]: 0 n (%) | Blood creatinine increased, Grade All, AE suspected related to study treatment [4]: 0 n (%) | Diarrhea, Grade 3/4, AE suspected related to study treatment [4]: 0 n (%) | Diarrhea, Grade All, AE suspected related to study treatment [4]: 0 n (%) | Fatigue, Grade 3/4, AE suspected related to study treatment [4]: 0 n (%) | Fatigue, Grade All, AE suspected related to study treatment [4]: 4 (100) n (%) | Leukopenia, Grade 3/4, AE suspected related to study treatment [4]: 0 n (%) | Leukopenia, Grade All, AE suspected related to study treatment [4]: 1 (25) n (%) | Lymphopenia, Grade 3/4, AE suspected related to study treatment [4]: 0 n (%) | Lymphopenia, Grade All, AE suspected related to study treatment [4]: 2 (50) n (%) | Nausea, Grade 3/4, AE suspected related to study treatment [4]: 0 n (%) | Nausea, Grade All, AE suspected related to study treatment [4]: 0 n (%) | Neutropenia, Grade 3/4, AE suspected related to study treatment [4]: 0 n (%) | Neutropenia, Grade All, AE suspected related to study treatment [4]: 0 n (%) | Thrombocytopenia, Grade 3/4, AE suspected related to study treatment [4]: 0 n (%) | Thrombocytopenia, Grade All, AE suspected related to study treatment [4]: 0 n (%) | Vomiting, Grade 3/4, AE suspected related to study treatment [4]: 0 n (%) | Vomiting, Grade All, AE suspected related to study treatment [4]: 0 n (%) | Anemia, Grade 3/4, AE suspected related to study treatment [5]: 0 n (%) | Anemia, Grade All, AE suspected related to study treatment [5]: 0 n (%) | Appetite decreased, Grade 3/4, AE suspected related to study treatment [5]: 0 n (%) | Appetite decreased, Grade All, AE suspected related to study treatment [5]: 2 (50) n (%) | Blood creatinine increased, Grade 3/4, AE suspected related to study treatment [5]: 0 n (%) | Blood creatinine increased, Grade All, AE suspected related to study treatment [5]: 0 n (%) | Diarrhea, Grade 3/4, AE suspected related to study treatment [5]: 0 n (%) | Diarrhea, Grade All, AE suspected related to study treatment [5]: 1 (25) n (%) | Fatigue, Grade 3/4, AE suspected related to study treatment [5]: 0 n (%) | Fatigue, Grade All, AE suspected related to study treatment [5]: 1 (25) n (%) | Leukopenia, Grade 3/4, AE suspected related to study treatment [5]: 0 n (%) | Leukopenia, Grade All, AE suspected related to study treatment [5]: 1 (25) n (%) | Lymphopenia, Grade 3/4, AE suspected related to study treatment [5]: 1 (25) n (%) | Lymphopenia, Grade All, AE suspected related to study treatment [5]: 1 (25) n (%) | Nausea, Grade 3/4, AE suspected related to study treatment [5]: 0 n (%) | Nausea, Grade All, AE suspected related to study treatment [5]: 2 (50) n (%) | Neutropenia, Grade 3/4, AE suspected related to study treatment [5]: 0 n (%) | Neutropenia, Grade All, AE suspected related to study treatment [5]: 1 (25) n (%) | Thrombocytopenia, Grade 3/4, AE suspected related to study treatment [5]: 0 n (%) | Thrombocytopenia, Grade All, AE suspected related to study treatment [5]: 1 (25) n (%) | Vomiting, Grade 3/4, AE suspected related to study treatment [5]: 0 n (%) | Vomiting, Grade All, AE suspected related to study treatment [5]: 0 n (%) | Anemia, Grade 3/4, AE suspected related to study treatment [6]: 0 n (%) | Anemia, Grade All, AE suspected related to study treatment [6]: 2 (40) n (%) | Appetite decreased, Grade 3/4, AE suspected related to study treatment [6]: 0 n (%) | Appetite decreased, Grade All, AE suspected related to study treatment [6]: 1 (20) n (%) | Blood creatinine increased, Grade 3/4, AE suspected related to study treatment [6]: 0 n (%) | Blood creatinine increased, Grade All, AE suspected related to study treatment [6]: 3 (60) n (%) | Diarrhea, Grade 3/4, AE suspected related to study treatment [6]: 0 n (%) | Diarrhea, Grade All, AE suspected related to study treatment [6]: 1 (20) n (%) | Fatigue, Grade 3/4, AE suspected related to study treatment [6]: 0 n (%) | Fatigue, Grade All, AE suspected related to study treatment [6]: 1 (20) n (%) | Leukopenia, Grade 3/4, AE suspected related to study treatment [6]: 0 n (%) | Leukopenia, Grade All, AE suspected related to study treatment [6]: 2 (40) n (%) | Lymphopenia, Grade 3/4, AE suspected related to study treatment [6]: 1 (20) n (%) | Lymphopenia, Grade All, AE suspected related to study treatment [6]: 1 (20) n (%) | Nausea, Grade 3/4, AE suspected related to study treatment [6]: 0 n (%) | Nausea, Grade All, AE suspected related to study treatment [6]: 2 (40) n (%) | Neutropenia, Grade 3/4, AE suspected related to study treatment [6]: 0 n (%) | Neutropenia, Grade All, AE suspected related to study treatment [6]: 1 (20) n (%) | Thrombocytopenia, Grade 3/4, AE suspected related to study treatment [6]: 0 n (%) | Thrombocytopenia, Grade All, AE suspected related to study treatment [6]: 0 n (%) | Vomiting, Grade 3/4, AE suspected related to study treatment [6]: 0 n (%) | Vomiting, Grade All, AE suspected related to study treatment [6]: 2 (40) n (%) | Anemia, Grade 3/4, AE suspected related to study treatment [7]: 0 n (%) | Anemia, Grade All, AE suspected related to study treatment [7]: 2 (40) n (%) | Appetite decreased, Grade 3/4, AE suspected related to study treatment [7]: 0 n (%) | Appetite decreased, Grade All, AE suspected related to study treatment [7]: 0 n (%) | Blood creatinine increased, Grade 3/4, AE suspected related to study treatment [7]: 0 n (%) | Blood creatinine increased, Grade All, AE suspected related to study treatment [7]: 1 (20) n (%) | Diarrhea, Grade 3/4, AE suspected related to study treatment [7]: 0 n (%) | Diarrhea, Grade All, AE suspected related to study treatment [7]: 0 n (%) | Fatigue, Grade 3/4, AE suspected related to study treatment [7]: 0 n (%) | Fatigue, Grade All, AE suspected related to study treatment [7]: 1 (20) n (%) | Leukopenia, Grade 3/4, AE suspected related to study treatment [7]: 0 n (%) | Leukopenia, Grade All, AE suspected related to study treatment [7]: 1 (20) n (%) | Lymphopenia, Grade 3/4, AE suspected related to study treatment [7]: 0 n (%) | Lymphopenia, Grade All, AE suspected related to study treatment [7]: 0 n (%) | Nausea, Grade 3/4, AE suspected related to study treatment [7]: 0 n (%)
